Results pooled from the literature.
Each line is one published result; the experiments were not run side by side.
Cell line: MV4-11
Observed: cell growth or viability

SMILES	test	setting	measurement	result
CONC(=O)c1cccc2c1cc(C)n2-c1nc2c(c(NCc3ccccc3)n1)CCCN2		72 h	IC50	400 nM
COc1ccc(Nc2ncnc3c2ncn3Cc2ccc(C(=O)NO)cc2)cc1	MTT	72 h	IC50	580 nM
CN(C)CCN(C)C(=O)c1ccc(-c2nc3ccc4[nH]ncc4c3c3c2CC(C)(C)CC3)cc1	resazurin	72 h	GI50	1900 nM
c1ccc(COc2ccc(Nc3ccc4ncc(OCC5CCNCC5)nc4c3)cc2)cc1	XTT	7 days	EC50	840 nM
O=C(NCC1CC1)c1ccc(-c2nc3ccc4[nH]ncc4c3c3c2CCCC3)cc1	resazurin	72 h	GI50	> 10000 nM
COc1ccc(Nc2ncnc3c2ncn3Cc2ccc(C(=O)Nc3ccccc3N)cc2)cc1	MTT	72 h	IC50	720 nM
COc1cc(-c2cc(C(C)=O)n3ccccc23)c(OC)cc1Cn1ccnc1	ATP luminescence		IC50	70 nM
Cc1cc2c(C(=O)O)cccc2n1-c1nc2c(c(NCc3ccccc3)n1)CCCN2		72 h	IC50	800 nM
O=C(NO)c1ccc(Cn2cnc3c(Nc4ccc(Br)cc4F)ncnc32)cc1	MTT	72 h	IC50	770 nM
Cc1n[nH]c2ccc3nc(-c4ccc(C(=O)NCCN(C)C)cc4)c4c(c3c12)CCC(C)(C)C4	resazurin	72 h	GI50	223 nM
c1cc(N2CCC(N3CCOCC3)CC2)ccc1Nc1ccc2ncc(OCC3CCNCC3)nc2c1	XTT	7 days	EC50	≥ 28000 nM
CN(C)CCNC(=O)c1ccc(-c2nc3ccc4[nH]ncc4c3c3c2COCC3)cc1	resazurin	72 h	GI50	291 nM
c1cc(N2CCCCC2)ccc1Nc1cc2ncc(OCC3CCNCC3)nc2cc1-c1ccc(N2CCCCC2)cc1	XTT	7 days	EC50	3000 nM
NCCNC(=O)c1ccc(-c2nc3ccc4[nH]ncc4c3c3c2CCCC3)cc1	resazurin	72 h	GI50	480 nM
O=C(NO)c1ccc(Cn2cnc3c(Nc4ccc(Cl)cc4)ncnc32)cc1	MTT	72 h	IC50	60 nM
Nc1cccc(-c2ccc3ncc(OCC4CCNCC4)nc3c2)c1	XTT	7 days	EC50	≥ 28000 nM
